In ChEMBL document CHEMBL5370689, “Development of Allosteric NIK Ligands from Fragment-Based NMR Screening” (ACS Med Chem Lett, 2023):
Calls of active or inactive are those of the source.

Legend:
[1] = target: T1, Mitogen-activated protein kinase kinase kinase 14 (Homo sapiens, UniProt Q99558); experiment: Binding affinity to biotinylated N-terminal 6His-tagged/TEV cleavage site-fused human NIK in presence of AMP-PNP by SPR analysis
Summary of the method: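 Dose–response SPR used biotinylated NIK in the presence of saturating AMP-PNP. Kd came from the fitted binding curve, reported as mean ± SEM of two determinations.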
Target sequence in this assay (Q99558 whole entry, the tested form may be a part): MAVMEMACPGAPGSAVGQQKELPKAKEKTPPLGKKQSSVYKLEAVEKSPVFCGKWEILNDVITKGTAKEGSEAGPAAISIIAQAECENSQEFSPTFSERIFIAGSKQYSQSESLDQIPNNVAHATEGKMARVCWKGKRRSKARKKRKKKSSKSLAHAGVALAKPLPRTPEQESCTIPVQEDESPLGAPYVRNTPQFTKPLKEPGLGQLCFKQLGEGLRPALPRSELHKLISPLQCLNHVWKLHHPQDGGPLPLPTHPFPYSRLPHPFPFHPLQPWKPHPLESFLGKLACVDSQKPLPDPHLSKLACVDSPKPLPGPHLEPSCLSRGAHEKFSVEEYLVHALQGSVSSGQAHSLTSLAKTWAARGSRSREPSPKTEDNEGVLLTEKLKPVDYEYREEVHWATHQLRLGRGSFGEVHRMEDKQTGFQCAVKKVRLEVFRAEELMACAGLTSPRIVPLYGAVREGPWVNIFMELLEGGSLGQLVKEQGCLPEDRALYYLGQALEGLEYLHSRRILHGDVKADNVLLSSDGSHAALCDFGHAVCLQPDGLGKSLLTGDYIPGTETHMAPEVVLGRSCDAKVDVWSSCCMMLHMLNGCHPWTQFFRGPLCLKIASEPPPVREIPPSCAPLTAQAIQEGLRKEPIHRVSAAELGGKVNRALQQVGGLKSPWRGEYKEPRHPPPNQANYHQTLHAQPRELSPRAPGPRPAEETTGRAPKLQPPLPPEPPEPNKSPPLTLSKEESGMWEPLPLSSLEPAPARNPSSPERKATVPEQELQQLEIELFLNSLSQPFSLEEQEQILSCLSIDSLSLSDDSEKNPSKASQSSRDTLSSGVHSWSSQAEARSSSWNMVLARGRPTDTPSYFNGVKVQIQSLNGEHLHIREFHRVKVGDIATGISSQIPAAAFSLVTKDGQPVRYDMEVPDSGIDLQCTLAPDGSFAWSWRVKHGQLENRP

[2] = target: T1, Mitogen-activated protein kinase kinase kinase 14; experiment: Binding affinity to biotinylated N-terminal 6His-tagged/TEV cleavage site-fused human NIK by SPR analysis
Summary of the method: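 Biotinylated NIK was probed by SPR with no nucleotide added, in dose–response format. Responses were plotted as a binding curve to give Kd, reported as mean ± SEM of two determinations.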
Target sequence in this assay (Q99558 whole entry, the tested form may be a part): as above

[3] = Aggregation property of the compound in sodium phosphate buffer at pH 7.4 by 1H-NMR spectra analysis; type: physicochemical
[4] = target: T1, Mitogen-activated protein kinase kinase kinase 14; experiment: Binding affinity to N-terminal 6His-tagged/TEV cleavage site-fused human NIK assessed as attenuation of spectral signal at 100 uM in presence of AMP-PNP by 1H-CPMG-NMR analysis relative to control
Target sequence in this assay (Q99558 whole entry, looked up, the tested form may be a part): as the sequence (Q99558 whole entry, the tested form may be a part) above

[5] = target: T1, Mitogen-activated protein kinase kinase kinase 14; experiment: Binding affinity to N-terminal 6His-tagged/TEV cleavage site-fused human NIK assessed as attenuation of spectral signal at 100 uM by 1H-CPMG-NMR analysis relative to control
Target sequence in this assay (Q99558 whole entry, looked up, the tested form may be a part): as the sequence (Q99558 whole entry, the tested form may be a part) above

[6] = Redox activity of the compound in HEPES/NaCl at pH 7.5 measured after 60 mins in presence of DTT by resazurin reagent based assay; type: physicochemical; details: pH 7.5, 1 h
Summary of the method: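 A plate-based redox assay screened for redox activity as a source of false positives. NSC 663284, a known redox-active molecule, served as the positive control.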

[7] = Aqueous solubility of the compound in K2HPO4 in D2O with 5% DMSO-d6 at pH 7.4 by qNMR spectra analysis; type: physicochemical; details: K2HPO4 buffer in D2O with 5% DMSO-d6, pH 7.4
[8] = target: T1, Mitogen-activated protein kinase kinase kinase 14; experiment: Binding affinity to biotinylated N-terminal 6His-tagged/TEV cleavage site-fused human NIK at <500 uM by SPR analysis
Summary of the method: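 Biotinylated NIK used as the SPR surface. Each fragment was run at five concentrations, and the responses were fitted to a binding curve to estimate affinity. A 500 µM affinity cut-off was applied.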
Target sequence in this assay (Q99558 whole entry, looked up, the tested form may be a part): as the sequence (Q99558 whole entry, the tested form may be a part) above

Structure (SMILES)	Kd [1] [µM]	Kd [2] [µM]	further results
Cc1ccc2c(c1)C(O)CCO2 (stereo not given)	> 1000	> 1000	
OC1CCOc2cc(Cl)ccc21 (stereo not given)	214	130	Activity [3]: Not Active; Activity [4]: > 50%; Activity [5]: > 50%; Activity [6]: Not Active; solubility [7]: ≥ 5 mM; Activity [8]: Active
CC1(O)CCOc2cc(Cl)ccc21 (stereo not given)	> 1000	> 1000	
COC1CCOc2cc(Cl)ccc21 (stereo not given)	> 1000	> 1000	
OC1(c2ccccc2)CCOc2cc(Cl)ccc21 (stereo not given)	369	572	
Cc1cc(Cl)cc2c1C(O)(c1ccccc1)CCO2 (stereo not given)	717	367	
Cc1ccc2c(c1)OCCC2O (stereo not given)	> 1000	> 1000	
COc1cc(Cl)cc(C)c1C(C)(O)C1CC1 (stereo not given)	143	150	
Cc1cccc2c1OCCC2O (stereo not given)	> 1000	> 1000	
Cc1cccc2c1C(O)CCO2 (stereo not given)	131	134	
OC1(C2CC2)CCOc2cc(Cl)ccc21 (stereo not given)	290	40.4	
CCC1(O)CCOc2cc(Cl)ccc21 (stereo not given)	583	206	
